From the RNAGym collection of RNA variant scans (doi:10.1126/science.aae0568)
Fewer inactive variants are shown than the library holds.

B1: tRNA (parent)
chain: GUUCCGUUGGCGUAAUGGUAACGCGUCUCCCUCCUAAGGAGAAGACUGCGGGUUCGAGUCCCGUACGGAACG

Variants of: B1
Assay: yeast fitness relative to wild type (ratio to wild type); higher = fitter; tRNA-Arg(CCU), competitive growth, 37 C, YPD
Procedure, shortened: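 Variants of the tRNA-Arg(CCU) gene, chemically synthesised with a 3% per-site mutation rate at 69 sites, were placed at the native genomic locus in Saccharomyces cerevisiae. The pooled strains were competed in YPD at 37°C for 24 hours in six parallel replicates. Gene amplicons from the start population and from each end population were read by 100-nucleotide paired-end sequencing. Darwinian fitness relative to wild type came from changes in genotype frequencies; genotypes needed ≥ 100 starting reads, and estimates < 0.5 were set to 0.5.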
With GUUCCGUUGGCGUAAUGGUAACGAGUCUCCCUCCUAAGGAGAGGACUGCGGAUUCGAAUCCCGUACGGAACG [C24A A43G G52A G58A] the yeast fitness was ≤ 0.5. For GGUCCGUUGGCGUAAUGGUUACGCGUCUCCCUCAUAAGGAGAAGACUGCGGGUUGGAGUCCCGUAAGGAACG [U2G A20U C34A C55G C66A], the yeast fitness was ≤ 0.5. For GUUCCGUUGGCGUAAUGGUAACGCGUCUCCCUCCAAAGGAGAAGACUACGGGUUCGAGUCCCGUACGGAACG [U35A G48A], the yeast fitness was 0.644. In the case of GUACCGUUGGCGUAAUGGUAACGCGUGUCCCUCCUAAGGAGAAGACUGCGGGUUCGAGUCCUGUUCGGAACG [U3A C27G C62U A65U], the yeast fitness is reported as ≤ 0.5. In the case of GUUCGGUUGGCGUAAUGAUAACGCGUCUCCCUCCUAAGGAGAAGACUGCGGGUUAGAGUCUCGUACGGAACG [C5G G18A C55A C61U], the yeast fitness is reported as ≤ 0.5. With GUUCCGUUGGCGUAAUCGUAACGCGUCUCCCUCCUAAGGAGAAGACUGCGGCUUCGAGUCCCGUACGGAACG [G17C G52C] the yeast fitness was ≤ 0.5. In the case of GUCCGGUUGGCGUAAUGGUAACGCGUCUCCCUCCUAAGGAGAAGACUGCGGGUUCGAGUCCCCUAGGGAACG [U3C C5G G63C C66G], the yeast fitness is reported as ≤ 0.5. GUUCCGUAGGCGUAAUGGUAACGCGUCUCCCUCCUAAGCAGAAGACUGCGGGUUCGAGUCCCGUACGGAACG [U8A G39C] showed a yeast fitness of 0.555. For GUUCCGUUGGCGUAAUGGUAACGUGUCUCCCUUCUAAGGAGAAGAUUGAGGGUUCGAGUCCUGUACGGUACG [C24U C33U C46U C49A C62U A69U], the yeast fitness was ≤ 0.5. Variant GUUCCGUUGGCGUAAUGGUAACGCGUCUCCCUCCUAAGGAGAAGAUAGCGGGUUCGAGUCCCGUACGCAACG [C46U U47A G68C] has a yeast fitness of 0.558. In the case of GUACGGUUGGCGUAAUGGUAACGCGUCUGCCUCCUCAGGAGAAGACUGUGGGGUCGAGUCCCGUACGGAACG [U3A C5G C29G A36C C49U U53G], the yeast fitness is reported as ≤ 0.5. For GUUCCGUUGGGGUGAUGGUAACGCGUCUCCCUCCUAAGGAGAAGACUGCGGGUUCGAGUCCCAUAUGGAACG [C11G A14G G63A C66U], the yeast fitness was ≤ 0.5. GUUCCGCUGGCGUAAUGGUGACGCGUCUCCCUCCUAAGGAGAAGACUGCGGGUUCGAGUCCCGUACGGCACG [U7C A20G A69C] showed a yeast fitness of 0.594. In the case of GUUCCGUUGGCGUAAUGGUUCCGCGUCUUCCUCCUAAGGAGAAGACUGCGGGUUCGCGUCCCGUACGGAACG [A20U A21C C29U A57C], the yeast fitness is reported as ≤ 0.5. In the case of GUUCCGUUGGCGUAAUGGUAACGCGCCUCCCUCCUAAGGAGAAGACUGAGGGUUCGAGUCCCGUACGGAACG [U26C C49A], the yeast fitness is reported as 0.598. Work on GUUCUGUUGGCGUAAUGGUAACGAGUCUCCCUCCUAAGGAGAAGACUGCGGGUUCGAGUCCCGUUCGGAACG [C5U C24A A65U] yielded a yeast fitness of 0.733. GUACCGUUGGCGUAAUGGUAACGCGUCUCCCUCCUAAGGAGCAGACUGCGGGUUCGAGUCCCGUACGGAACG [U3A A42C] gave a yeast fitness of 0.72. In the case of GUUCCGUUGGCGUAAUGGUAACGCGUCUCCCUCCUAACGUGAAGACUGCGAGUUCGAGUUCCGUACGAAACG [G38C A40U G51A C60U G68A], the yeast fitness is reported as ≤ 0.5. GGUCCGUUGGCAUAAUGGUAACGCGUCUCCCUCCUAAGGACAAGACUGCGGGUUCGAGUCCCGUACGGAACG [U2G G12A G41C] gave a yeast fitness of 0.596. Work on GUUUCGUUGGCGUAAUGGUAACGCGUCUCCCUCCUAAGGAGAAGAUUGCGGGUUCGAGUCCUGUACGGAACG [C4U C46U C62U] yielded a yeast fitness of 0.806. GUUCCGUUGGCGUCUUGGUAACGCGUCUCCCUACUAGGGAGAAGACUGCGGGUUCGAGUCCCGUACGGAACG [A14C A15U C33A A37G] gave a yeast fitness of 0.596. For GUUCCGUUGCCGUAAUGGUAACGCGUCUCCCUUCUAAGGCGAAGACUGCGGGUUCGAGUCCCGUACGGAACG [G10C C33U A40C], the yeast fitness was ≤ 0.5. Work on GUUCCGUUGGCGUAACGGUAACGCGUCUCCCUCCUAAGGAGAAGACUGCGGGUUCAAGUCCCGUACGGAACG [U16C G56A] yielded a yeast fitness of 1.01. With GUUCCGUUGGCGUAAUGGUAACGCGUCUCCCUCCUUAGGAGAAGACCGCGGCUUCGAGUCCCGUACGGAACG [A36U U47C G52C] the yeast fitness was ≤ 0.5. For GCUCCGUUGGUGUAAUGGUAACGCGUCUCCCUCCUAUGGAGAAGACUGCGGGAUCGAGUCCCGUACGGAACG [U2C C11U A37U U53A], the yeast fitness was ≤ 0.5. GUUCCGUUGGCAUAAUGGUAACGCGUCUCCCUCCUAUGGAGAAGACUGCGGGUUCGCGUCCCGUACGGAACG [G12A A37U A57C] showed a yeast fitness of 0.608. With GUUUCGUUGGCCUAAUGGUAACGCGUCUCCCUCCUAAGGAGAAGACUGCGGGUUCGAGUCCCGCACGGAUCG [C4U G12C U64C A70U] the yeast fitness was ≤ 0.5. In the case of GUUCCGUUGACGUAAUGGUGACGCGCCUCCCUCCUAAGGAGAAGACUGCGGGUUCGAGUCCCGUACGGCGCG [G10A A20G U26C A69C A70G], the yeast fitness is reported as ≤ 0.5. With GUUCCGUUGCCGUAAUGGUAACGCGUCUCCCUCCUAAGGAGAAGUCUGGGGGUUCGAGUACCGUACGGAACG [G10C A45U C49G C60A] the yeast fitness was ≤ 0.5. With GUUCCGUUGGCGUAAAAGUAACGCGUCUCCCUCCUAAGGAGAAGACUGCGGGUUCGGGUCCCGUAUGGAACG [U16A G17A A57G C66U] the yeast fitness was ≤ 0.5. For GUUCAGUUGGCGUAAUGGUAACGCGUCUCCCUCCUAAGGAGAAGACUGCGGGUUCGUGUCGCGUACGGAACG [C5A A57U C61G], the yeast fitness was ≤ 0.5. Work on GUUCCGUUGGCGUAAUGGUAAGGGGUCUCCCUCCUAAGGAGAAGACUGCAGGUUCGAGUCCCGUACGGCACG [C22G C24G G50A A69C] yielded a yeast fitness of 0.574. Work on GUUCAGUUGGCGUAAUGGUAACGCGUCUCCCUCCUAAGGAGAAGACUGCGGGUUCGAGUCCCGUACGGACCG [C5A A70C] yielded a yeast fitness of 0.982. In the case of GUUCCGUUGGCGUAAUGGUAACGCCUCUCCCUCCUAAGGAGAAGACUGUGAGUUCGAGUACCGUACGGAGCG [G25C C49U G51A C60A A70G], the yeast fitness is reported as ≤ 0.5. With GUUCCGUUGGCGUAAUGGUUACGCGCCUCACUCCUAAGGAGAAGACUGCGGGUUCGAGUCCCGUACGGAACG [A20U U26C C30A] the yeast fitness was ≤ 0.5. Variant GUUCCGUUGGCGUAAUGGUAACGCGUCUCCCUCCUAAGGAGAAGACUGCUGGUUCGAGUCCCGUACGGAACG [G50U] has a yeast fitness of 0.961. GUUCGGUUGGUGUAAUGGCAACGCGUCUCCCUCCUAAGGACAAGACUGCGGGUUCGAGUCCCGUACGGAACG [C5G C11U U19C G41C] showed a yeast fitness of 0.536. For GUUCCGUUGACGUAAUGGUACAGCCUCUCCCUCCUAAAGAGAAGACUGCGGGUUCGAGAUCCGUACGGAACG [G10A A21C C22A G25C G38A U59A C60U], the yeast fitness was ≤ 0.5.
